Laboratory results from ChEMBL document CHEMBL1142137 (Antimicrob Agents Chemother, 2007).
In brackets after ≈: the same amount, converted by molar mass.

Tests used:
[1] = Cmax in human at 1 g, po after 0.5 hrs; type: ADME, organism-based; design: dose 1 g, route oral; conditions: in vivo
Streptococcus pneumoniae [2] = assay: Antibacterial activity against penicillin-resistant Streptococcus pneumoniae P-12698; type: functional
Procedure, shortened: (§1)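 Tube dilution in Mueller-Hinton infusion broth with 5% sterile horse serum, using twofold antibiotic dilutions. Tubes were incubated 18 h at 37°C in 10% CO2-air. MIC was the lowest concentration with no turbidity visible to the naked eye.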

Streptococcus pneumoniae [3] = assay: Antibacterial activity against penicillin-resistant Streptococcus pneumoniae P-54988; type: functional; procedure, shortened: as §1
[4] = Cmax in leukopenic mouse with renal failure at 15 mg/kg, sc after 0.5 hrs; type: ADME, organism-based; design: dose 15 mg/kg, route subcutaneous; conditions: in vivo
[5] = Cmax in leukopenic mouse with renal failure at 7 mg/kg, sc after 0.5 hrs; type: ADME, organism-based; design: dose 7 mg/kg, route subcutaneous; conditions: in vivo
[6] = AUC in leukopenic mouse with renal failure at 7 mg/kg, sc; type: ADME, organism-based; design: dose 7 mg/kg, route subcutaneous; conditions: plasma
Procedure, shortened: (§2)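 Uninfected female Swiss mice (6-7 weeks) made leukopenic with cyclophosphamide (150 mg/kg i.p. […] from 4 days pre-challenge) and given uranyl nitrate 6 mg/kg i.p. once, 4 days earlier. […] AUC0-24 by trapezoid method from one-compartment fit.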

Mus musculus [7] = assay: Effect on survival of Swiss mouse infected with penicillin-resistant Streptococcus pneumoniae P-12698 at 25 mg/kg, sc; type: functional; conditions: route subcutaneous
Procedure, shortened: (§3)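 Female Swiss albino mice, 6-7 weeks old, made leukopenic with cyclophosphamide 150 mg/kg ip daily ×3 from 4 days before challenge. Renal failure from one uranyl nitrate 6 mg/kg ip dose 4 days before challenge. Intratracheal inoculum of ~10^7 log-phase CFU under pentobarbital. […] 12-15 mice/group; deaths recorded daily for 10 days; Mantel-Haenszel comparison.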

Mus musculus [8] = assay: Effect on survival of Swiss mouse infected with penicillin-resistant Streptococcus pneumoniae P-12698 at 15 mg/kg, sc; type: functional; conditions: route subcutaneous; procedure, shortened: as §3
[9] = Half life in leukopenic mouse with renal failure at 15 mg/kg, sc; type: ADME, organism-based; design: dose 15 mg/kg, route subcutaneous; conditions: in vivo
Procedure, shortened: (§4)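 Terminal t1/2 = ln 2/kel, kel from least-squares slope of linear portions of log concentration-time curve; data fitted to one-compartment open model, zero-order absorption, first-order elimination.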

Streptococcus pneumoniae [10] = assay: Antibacterial activity against penicillin-susceptible Streptococcus pneumoniae P-52181
[11] = AUC in leukopenic mouse with renal failure at 15 mg/kg, sc; type: ADME, organism-based; design: dose 15 mg/kg, route subcutaneous; conditions: plasma; procedure, shortened: as §2
[12] = Half life in human at 1 g, po; type: ADME, organism-based; conditions: in vivo
Mus musculus [13] = assay: Effect on survival of Swiss mouse infected with penicillin-susceptible Streptococcus pneumoniae P-52181 at 15 mg/kg, sc
Mus musculus [14] = assay: Effect on survival of Swiss mouse infected with penicillin-resistant Streptococcus pneumoniae P-54988 at 15 mg/kg, sc; type: functional; conditions: route subcutaneous; procedure, shortened: as §3
[15] = Half life in leukopenic mouse with renal failure at 25 mg/kg, sc; type: ADME, organism-based; design: dose 25 mg/kg, route subcutaneous; conditions: in vivo; procedure, shortened: as §4
Mus musculus [16] = assay: Effect on survival of Swiss mouse infected with penicillin-resistant Streptococcus pneumoniae P-15986 at 15 mg/kg, sc; type: functional; conditions: route subcutaneous; procedure, shortened: as §3
[17] = Cmax in leukopenic mouse with renal failure at 25 mg/kg, sc after 0.5 hrs; type: ADME, organism-based; design: dose 25 mg/kg, route subcutaneous; conditions: in vivo
[18] = AUC in leukopenic mouse with renal failure at 25 mg/kg, sc; type: ADME, organism-based; design: dose 25 mg/kg, route subcutaneous; conditions: plasma; procedure, shortened: as §2
Streptococcus pneumoniae [19] = assay: Antibacterial activity against penicillin-resistant Streptococcus pneumoniae P-15986; type: functional; procedure, shortened: as §1
[20] = Half life in leukopenic mouse with renal failure at 7 mg/kg, sc; type: ADME, organism-based; design: dose 7 mg/kg, route subcutaneous; conditions: in vivo; procedure, shortened: as §4
Mus musculus [21] = assay: T>MIC in leukopenic mouse with renal failure at 15 mg/kg, sc; type: ADME, organism-based; design: dose 15 mg/kg, route subcutaneous; conditions: in vivo
Mus musculus [22] = assay: T>MIC in leukopenic mouse with renal failure at 25 mg/kg, sc; type: ADME, organism-based; design: dose 25 mg/kg, route subcutaneous; conditions: in vivo
Mus musculus [23] = assay: T>MIC in leukopenic mouse with renal failure at 7 mg/kg, sc; type: ADME, organism-based; design: dose 7 mg/kg, route subcutaneous; conditions: in vivo
[24] = AUC in human at 1 g, po; type: ADME, organism-based; conditions: plasma

## CC1(C)S[C@@H]2[C@H](NC(=O)[C@H](N)c3ccc(O)cc3)C(=O)N2[C@H]1C(=O)O [AMOXICILLIN]
[1]
  Cmax: 19000 ng/mL
Streptococcus pneumoniae [2]
  MIC: 2 µg/mL (≈ 5.47 µM)
Streptococcus pneumoniae [3]
  MIC: 2 µg/mL (≈ 5.47 µM)
[4]
  Cmax: 28000 ng/mL
[5]
  Cmax: 13000 ng/mL
[6]
  AUC: 46000 ng·h/mL
Mus musculus [7]
  survival at 25 mg/kg: 57%
Mus musculus [8]
  survival at 15 mg/kg: 50%
[9]
  half-life: 1.6 h
Streptococcus pneumoniae [10]
  MIC: 0.03 µg/mL (≈ 0.0821 µM)
[11]
  AUC: 80000 ng·h/mL
[12]
  half-life: 1.5 h
Mus musculus [13]
  survival at 15 mg/kg: 83%
Mus musculus [14]
  survival at 15 mg/kg: 81%
[15]
  half-life: 1.7 h
Mus musculus [16]
  survival at 15 mg/kg: 82%
[17]
  Cmax: 85000 ng/mL
[18]
  AUC: 227000 ng·h/mL
Streptococcus pneumoniae [19]
  MIC: 4 µg/mL (≈ 10.9 µM)
[20]
  half-life: 1.6 h
Mus musculus [21]
  T>MIC: 4 h
Mus musculus [22]
  T>MIC: 8 h
Mus musculus [23]
  T>MIC: 4 h
[24]
  AUC: 68000 ng·h/mL
